Experimental findings from ChEMBL document CHEMBL5661985, “In silico design of novel probes for the atypical opioid receptor MRGPRX2” (Nat Chem Biol, 2017) are described below.

Data set [1] deals with T1, Mas-related G-protein coupled receptor member X2 (Homo sapiens, UniProt Q96LB1).
T1 sequence (Q96LB1 whole entry): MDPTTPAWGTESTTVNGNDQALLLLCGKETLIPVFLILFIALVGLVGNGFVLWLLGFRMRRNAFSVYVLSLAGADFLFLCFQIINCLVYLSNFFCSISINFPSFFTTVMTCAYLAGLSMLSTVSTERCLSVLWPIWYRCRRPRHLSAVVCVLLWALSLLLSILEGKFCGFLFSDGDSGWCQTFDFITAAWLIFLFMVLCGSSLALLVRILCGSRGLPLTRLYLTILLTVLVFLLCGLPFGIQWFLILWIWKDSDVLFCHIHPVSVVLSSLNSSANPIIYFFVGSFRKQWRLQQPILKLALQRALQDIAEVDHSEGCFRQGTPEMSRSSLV
Nature of the data set: Agonist activity at N-terminal Flag-tagged human MRGPRX2 receptor expressed in tetracycline-induced FLP-IN/T-REX 293 cells assessed as increase in intracellular calcium release by FLIPR assay. In kind it is functional, cell-based. As to conditions: read-out: EC50. (In general: A change in cytosolic calcium serves as a functional read-out for many receptors and channels.)

For data set [2], the target named is T2, Mas-related G-protein coupled receptor member X2 (Homo sapiens) (UniProt Q96LB1).
T2 sequence (whole entry): T1 sequence (Q96LB1 whole entry)
Nature of the data set: Agonist activity at MRGPRX2 receptor in human LAD2 cells transfected with MRGPRX2 siRNA assessed as increase in degranulation incubated for 30 mins by beta-hexosaminidase assay. The class given is functional, cell-based. The method, boiled down: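 LAD2 cells (1.2 million/well) transfected with 25 nM MRGPRX2 siRNA pool or non-targeting pool, 72 h; 200,000 cells taken for β-hexosaminidase assay with EC80 concentration of agonist, 30 min 37°C; knockdown checked by qRT-PCR on 1 million cells; fold change % degranulation versus DMSO; two-way ANOVA with Sidak test.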

In data set [3] the test system is HTLA. Nature of the data set: Agonist activity at MRGPRX2 D184N mutant (unknown origin) expressed in HTLA cells assessed as induction of beta-arrestin 2 recruitment incubated for 18 to 24 hrs by PRESTO-Tango assay. The class given is cell-based. As to conditions: Homo sapiens, time 18-24 hrs. The method, boiled down:
(§1)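 β-arrestin2 recruitment by PRESTO-Tango: HTLA cells transiently transfected (calcium phosphate) with codon-optimized MRGPRX2-Tango (WT or point mutant) or MRGPRB2-Tango, plated next day 20,000 cells/well on poly-L-lysine; drug in HBSS/20 mM HEPES/0.3% BSA pH 7.4 for 18–24 h; Bright-Glo luminescence (RLU); curves n=3 in triplicate, mutants n=4 in triplicate.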

The target in data set [4] is Kappa-type opioid receptor (Homo sapiens, UniProt P41145). Nature of the data set: Agonist activity at KOR (unknown origin) by Glo sensor assay. The class given is functional.
Kappa-type opioid receptor, sequence (P41145 whole entry): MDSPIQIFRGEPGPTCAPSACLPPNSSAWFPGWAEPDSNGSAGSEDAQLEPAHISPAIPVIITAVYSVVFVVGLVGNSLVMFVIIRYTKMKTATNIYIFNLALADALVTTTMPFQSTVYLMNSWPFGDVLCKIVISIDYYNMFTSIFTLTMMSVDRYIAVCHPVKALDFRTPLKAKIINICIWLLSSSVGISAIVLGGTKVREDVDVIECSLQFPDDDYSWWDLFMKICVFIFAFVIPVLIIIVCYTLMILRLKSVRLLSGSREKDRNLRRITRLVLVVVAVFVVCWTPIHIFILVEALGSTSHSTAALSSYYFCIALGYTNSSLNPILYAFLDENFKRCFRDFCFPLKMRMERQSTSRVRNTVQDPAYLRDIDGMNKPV
Data set [5] concerns the target T2, Mas-related G-protein coupled receptor member X2 (Homo sapiens). Nature of the data set: Agonist activity at MRGPRX2 receptor in human LAD2 cells assessed as increase in degranulation incubated for 30 mins by beta-hexosaminidase assay. As to conditions: filed as agonist. The class given is functional, cell-based. The method, boiled down:
(§2)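 β-Hexosaminidase release: LAD2 cells in fresh medium 18 h, washed in Tyrode's buffer pH 7.4, 10,000 cells/well; drug (single concentration or 8-point curve) added in triplicate, 30 min 37°C; supernatant and Triton X-100 lysate each reacted with NAG in citrate pH 4.5 for 90 min 37°C, stopped with carbonate pH 10, A405; % release = released/total ×100, minus vehicle.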

Data set [6] has as its system HTLA. Nature of the data set: Agonist activity at MRGPRX2 D184E mutant (unknown origin) expressed in HTLA cells assessed as induction of beta-arrestin 2 recruitment incubated for 18 to 24 hrs by PRESTO-Tango assay. The class given is cell-based. As to conditions: Homo sapiens, time 18-24 hrs. The method, boiled down:
as §1
(Activated receptors often draw arrestin, which recruitment assays turn into a signal.)

In data set [7] the target is T2, Mas-related G-protein coupled receptor member X2 (Homo sapiens). Put plainly: Agonist activity at MRGPRX2 receptor in human LAD2 cells assessed as increase in degranulation incubated for 30 mins in presence of naloxone by beta-hexosaminidase assay. The class given is functional, cell-based. The method, boiled down:
as §2

The test system of data set [8] is HTLA. Put plainly: Agonist activity at MRGPRX2 E164Q mutant (unknown origin) expressed in HTLA cells assessed as induction of beta-arrestin 2 recruitment incubated for 18 to 24 hrs by PRESTO-Tango assay. In kind it is cell-based. As to conditions: Homo sapiens, filed as agonist, time 18-24 hrs. The method, boiled down:
as §1

Data set [9] addresses T1, Mas-related G-protein coupled receptor member X2. Nature of the data set: Agonist activity at MRGPRX2 (unknown origin) expressed in HTLA cells assessed as induction of beta-arrestin 2 recruitment incubated for 18 to 24 hrs by PRESTO-Tango assay. As to conditions: read-out: pEC50 (converted). The class given is functional, cell-based.
A short description of data set [10]: Cytotoxicity against HTLA cells expressing MRGPRX2 (unknown origin) at 1 uM after 24 hrs. In kind it is toxicity, cell-based. As to conditions: human.

Molecules are shown by their SMILES. Active and inactive are the calls of the source. The calls are words filed in the database; no cut-off is given here.

`CC[C@H](C)[C@H](NC(=O)[C@H](CCCNC(=N)N)NC(=O)[C@H](CCCNC(=N)N)NC(=O)[C@H](CC(C)C)NC(=O)[C@H](Cc1ccccc1)NC(=O)CNC(=O)CNC(=O)[C@@H](N)Cc1ccc(O)cc1)C(=O)N[C@@H](CCCNC(=N)N)C(=O)N1CCC[C@H]1C(=O)N[C@@H](CCCCN)C(=O)N[C@@H](CC(C)C)C(=O)N[C@@H](CCCCN)C(=O)O` [ANALOG OF DYNORPHIN A]: the EC50 in [1] was 1.1 µM; in data set [4], 6 pM; in data set [9], 30.2 µM. Moreover, the result (in data set [2]; with HTLA [3]; in the data set with HTLA [6]; in data set [7]) was inactive. The result (in [5]; in the data set on HTLA [8]) was Active.
Take `C[C@@H]1C[C@H]2Cc3ncc(-c4ccc5c(n4)C[C@@H]4C[C@@H](C)C[C@]56NCCC[C@H]46)cc3[C@]3(C1)NCCC[C@H]23` [COMPLANADINE A]: the EC50 in [1] is 18 µM; in [9], 0.692 µM. For the same molecule, the Activity entry in data set [10] is given as “Toxic”.
